Assay outcomes as filed in PubChem BioAssay.
Hits are enriched below; roughly 2.2% of the tested compounds scored in any of these assays.
PvdQ acylase: P. aeruginosa PvdQ acylase inhibition; inhibition, % at 10 µM; purified PvdQ acylase, fluorescence plate reader; 340,000 compounds, 0.063% hits; in the data active = inhibition above about 30%, passing the limit was not always enough;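 note: 0% = vehicle neutral wells and 100% = reference inhibitor wells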
PDI turbidity: PDI (human) enzyme inhibition; PDI insulin aggregation turbidity, A650, 90 min; inhibition, % at 10 µM; 350,000 compounds, 0.052% hits;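 active = mean inhibition across replicates of 30% or more, whatever share of single replicates reach that level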
Target sequence (P07237 whole entry, looked up): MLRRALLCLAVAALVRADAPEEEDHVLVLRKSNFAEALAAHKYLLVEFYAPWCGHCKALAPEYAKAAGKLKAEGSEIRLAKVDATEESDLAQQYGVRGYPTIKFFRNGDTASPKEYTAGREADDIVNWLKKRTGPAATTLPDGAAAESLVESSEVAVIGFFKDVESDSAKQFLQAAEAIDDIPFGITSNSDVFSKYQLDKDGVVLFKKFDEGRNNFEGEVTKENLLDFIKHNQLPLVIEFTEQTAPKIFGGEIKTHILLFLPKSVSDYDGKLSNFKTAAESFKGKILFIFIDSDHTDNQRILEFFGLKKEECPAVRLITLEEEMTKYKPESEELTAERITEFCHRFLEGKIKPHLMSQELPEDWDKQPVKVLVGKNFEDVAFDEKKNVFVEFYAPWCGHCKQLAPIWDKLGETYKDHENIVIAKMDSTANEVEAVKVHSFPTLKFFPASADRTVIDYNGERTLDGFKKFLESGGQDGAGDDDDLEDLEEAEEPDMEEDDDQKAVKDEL
Env fusion inh: HIV envelope-mediated fusion inhibition; HeLa-JRFL Env/CEM21 cell fusion, luciferase; AID 651610; 360,000 compounds, 1.1% hits; inhibition, % at 12.3 µM;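 active = mean replicate inhibition score of at least 50 and every replicate individually at or above 50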;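 note: 0% = plate neutral controls and 100% = maraviroc near 300 nM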
rRNA inh HTS: inhibitors of bacterial rRNA selective over humanized ribosomes; E. coli WT GFP vs humanized-ribosome RFP mutants, fluorescence, 24 h; hits give low values; DMSO median 0, no signal -100; GFP signal change (wild-type ribosome), % (no concentration beside the values); 350,000 compounds, 1.6% hits;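 active = significant combined selectivity score with lowered wild-type GFP, culture density cut under 30%, mutant RFP and density less affected; inactive = any of these conditions unmet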
ERp5 block: ERp5 (human) disulfide isomerase inhibition; Q15084; ERp5 insulin aggregation, absorbance 650 nm, 90 min; inhibition, % at 9.99 µM; 350,000 compounds, 0.05% hits;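 active = mean replicate inhibition above about 25%, with every replicate also reaching it, limit read from the data, passing the limit was not always enough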
FN deposition inh: fibronectin deposition inhibition | AH1F fibroblasts, Alexa488-fibronectin deposition fluorescence, overnight | inhibition, % at 12.6 µM | 350,000 compounds, 0.086% hits;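 active = mean inhibition across replicates of 30% or more, regardless of how many single replicates reach that level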;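 note: positive control wells lacked labelled fibronectin entirely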
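Measured by – fluorescence 485/525 nm · System – AH1F fibroblast monolayer, labelled fibronectin deposition · Amount – 10000 cells per well · Buffer or medium – serum-reduced DMEM (2% serum) · Doses – single dose, pinned · Also added – fluorescent fibronectin at 24 nM final · Schedule – 1 h cell attachment, overnight exposure to compound and label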
An asterisk follows results filed as active; ? = inconclusive; . = no result given; [ ] = dose if it differs, or a comment.

SMILES	PvdQ acylase	PDI turbidity	Env fusion inh	rRNA inh HTS	ERp5 block	FN deposition inh
CCCNC(=O)N1C[C@H](C)[C@H](OC)CN(C)C(=O)c2cc(NC(=O)CCC)ccc2OC[C@H]1C	.	.	9[16.7 µM]	-2	-1	15
COC(=O)C1=C(C)N(C)C(=S)N(C)C1c1cccc(Br)c1 (configuration not stated)	-1	3	-6	-34*	-8	1
Fc1ccc(NC(=S)N2CCN(c3ccccn3)CC2)cc1Cl	-6	-2	13	-22*	3	0
NCC[C@@H]1CC[C@H](NC(=O)Nc2ccc(F)cc2)[C@H](CO)O1	.	.	-8[16.7 µM]	0	3	4
Cc1ccc(S(=O)(=O)N2[C@@H](c3ccc(Br)cc3)C(C(=O)O)=CC[C@H]2c2ccc(C(C)C)cc2)cc1	-4	22	29	-23*	-2	-5
O=C(c1cccc(S(=O)(=O)N2CCCCCC2)c1)N1CCN(c2ccccc2F)CC1	12	5	-3	-3	2	.
Cc1sc2ncnc(SCC(=O)N3CCN(C(=O)c4ccco4)CC3)c2c1C	5	17	.	-9	-4	.
O=C1C=CC(c2c[nH]c3ccccc23)CC1 (configuration not stated)	.	.	12	-14*	6	-14
C/C(CCC(C)C)=N\NS(=O)(=O)c1ccc(C)c([N+](=O)[O-])c1	-5	-5	3	9	5	4
COc1cc(-c2nc3n(n2)C(c2ccc(F)cc2)C2=C(CCCC2=O)N3)cc(OC)c1OC (configuration not stated)	-1	-7	-15	-27*	1	-16
O=C(/C=C/c1ccccc1)c1ccc(NC2=NCCCS2)cc1	-11	21	6	-26*	-6	-8
C[C@H]1CN([C@@H](C)CO)C(=O)Cc2cc(NS(=O)(=O)c3ccc(Cl)cc3)ccc2O[C@H]1CN(C)C(=O)Nc1ccc2c(c1)OCO2	.	.	-47[16.7 µM]	6	.	.
CCCC(=O)Nc1ccc2c(c1)C(=O)N(C)[C@@H]1CC[C@@H](CC(=O)NCc3ccccc3F)O[C@H]1CO2	.	.	5[16.7 µM]	0	.	-21
CNC(=S)NNC(=O)CSCc1c(Cl)cccc1Cl	-13	1	2	-21*	4	-12
C[C@H]1CN([C@@H](C)CO)C(=O)c2cc(NS(=O)(=O)c3ccc(F)cc3)ccc2O[C@@H]1CN(C)S(=O)(=O)c1ccccc1	.	.	-23[16.7 µM]	3	.	.
CN/N=C(\Cc1nc2ccccc2[nH]1)c1ccc([N+](=O)[O-])cc1	9	1	4	-22*	0	-1
C[C@H](CO)N1C[C@H](C)[C@H](CN(C)S(=O)(=O)c2ccccc2)Oc2cc(-c3cccc(F)c3)ccc2S1(=O)=O	.	.	83*[16.7 µM]	2	-8	.
CC(C)NC(=O)N(C)C[C@@H]1Oc2ccc(NC(=O)Nc3ccc(C(F)(F)F)cc3)cc2C(=O)N([C@H](C)CO)C[C@@H]1C	.	.	-7[16.7 µM]	-7	2	.
COc1cccc(-n2c(SCC(=O)NCC3CCCO3)nc3c([nH]c4ccccc43)c2=O)c1 (configuration not stated)	-4	3	-3	-24*	-4	5
COc1ccc(S(=O)(=O)N(C)C[C@@H]2Oc3ncc(-c4cc5ccccc5o4)cc3C(=O)N([C@H](C)CO)C[C@@H]2C)cc1	.	.	69*[16.7 µM]	.	3	.
CO[C@@H]1CN(C)C(=O)c2cc(NS(C)(=O)=O)ccc2OC[C@@H](C)N(Cc2cccnc2)C[C@H]1C	.	.	.	-1	.	3
COc1ccc(N2CCN(C(=O)Nc3ccccc3Cl)CC2)cc1	-8	6	17	-23*	0	-1
CCCn1c(=N)n(CC(O)COc2ccc(C)cc2)c2ccccc21 (configuration not stated)	-16	0	-72	-26*	.	-20
Cc1c(C(=O)O)sc2nc(-c3cccs3)cc(C(F)(F)F)c12	3	-2	-8	-61	4	0
CCOc1ccccc1NC(=S)NNS(=O)(=O)c1c(C)cc(C)cc1C	6	5	4	-16*	-1	1
SMILES	PvdQ acylase	PDI turbidity	Env fusion inh	rRNA inh HTS	ERp5 block	FN deposition inh
Cc1cccc2c1-c1sc(C(=O)Nc3nccs3)cc1CO2	-9	-13	-84	-14	?	-4
C[C@@H]1CCCCO[C@@H](CN(C)C(=O)c2ccccc2)[C@H](C)CN([C@H](C)CO)C(=O)c2cc(NC(=O)CCCN(C)C)ccc2O1	.	.	2[16.7 µM]	5	.	-5
C[C@H](CO)N1C[C@H](C)[C@@H](CN(C)C(=O)Nc2ccc(F)cc2)Oc2ccc(NC(=O)C3CC3)cc2CC1=O	.	.	.	4	2	.
CCOc1ccc(N2CC(C(=O)Nc3cccc(S(=O)(=O)N4CCCCC4)c3)CC2=O)cc1 (configuration not stated)	2	-1	-4	-19	7	-7
O=C1c2ccccc2[C@@]2(Cc3ccccc3N(Cc3ccccc3)C2=O)[C@H](c2ccc(CO)cc2)N1C1CCCCC1	.	.	-3[16.7 µM]	.	-1	.
CCOc1ccc(OCCn2c(=S)[nH]c3c(N)ncnc32)cc1	-19	-6	-2	-31*	-4	8
CC(NC(=O)c1ccccc1NC(=O)CN1CCN(c2ccccc2O)CC1)c1ccccc1 (configuration not stated)	-13	-8	5	-4	3	-7
O=C(Nc1cccc(Cl)c1)N1C[C@@H]2[C@H](c3ccccc31)[C@H](CO)N2C(=O)c1cccnc1	.	.	.	-20*	.	.
N#CN(Cc1ccccc1)Cc1ccccc1	92*	2	-3	9	-2	4
C[C@H]1CN([C@@H](C)CO)C(=O)Cc2cc(NC(=O)Nc3cccc4ccccc34)ccc2O[C@H]1CN(C)S(=O)(=O)c1ccc(F)cc1	.	.	59*[16.7 µM]	0	15	.
Cc1ccc(-c2nc3cnccn3c2Nc2ccc3c(c2)OCO3)o1	9	.	5	-17*	7	17
Cn1nc(-c2ccccn2)nc2c(=O)n(C)c(=O)nc1-2	10	139*	68*	-23	102*	13
COc1ccc(NC(=O)/C(Cl)=C(/Cl)S(=O)Cc2ccc(Cl)cc2)cn1 (configuration not stated)	1	9	4	-27	1	55*
C[C@H]1CN([C@@H](C)CO)C(=O)c2cc(NC(=O)Nc3ccc(F)cc3)ccc2O[C@H]1CN(C)C(=O)Nc1ccc(C(F)(F)F)cc1	.	.	-8[16.7 µM]	-7	.	.
C[C@H]1CN([C@@H](C)CO)C(=O)c2cc(NC(=O)Cc3ccccc3)ccc2O[C@@H]1CN(C)C(=O)Nc1ccc(C(F)(F)F)cc1	.	.	16[16.7 µM]	-2	-1	.
COc1ccc2c3c(n(C)c2c1)[C@@H](CO)N(C(C)=O)CC31CN(C(=O)NC(C)C)C1	.	.	.	5	.	.
